The values below come from ChEMBL document CHEMBL3259588, “Anti-inflammatory drimane sesquiterpene lactones from an Aspergillus species” (Bioorg Med Chem, 2014).

Holding throughout (format): cell-based
The nature of data set [1]: (§1) Inhibition of TNF-alpha/IFN-gamma/IL-1beta-induced human CXCL10 (972 bp) promoter activity expressed in human DLD1 cells after 24 hrs by luciferase reporter assay. The note with it: DLD-1, 24 h. The essentials: (§2)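 DLD-1 in 24-well plates, switched to 0.5% FCS without antibiotics a day before lipofection (Lipofectamine 2000, 0.8 µg plasmid) with 972 bp CXCL10 promoter, NF-κB, GAS/Stat1 or ISRE luciferase reporters plus pRL-CMV. Stimulated 24 h with 10 ng/mL TNF-α, 10 ng/mL IFN-γ, 5 ng/mL IL-1β ± compound; Dual-Glo firefly/Renilla read. Stimulation-only = 100%; mean ± SEM, ≥3 experiments.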
In general terms: In a reporter assay the amount or activity of a reporter protein is the signal.

In data set [2] the test system is DLD-1. The data set is described as §1. The essentials: as §2
Data set [3] is described as follows: Inhibition of TNF-alpha/IFN-gamma/IL-1beta-induced human CXCL10 (972 bp) promoter activity expressed in human DLD1 cells after 24 hrs by […]-driven luciferase reporter assay. To be noted: DLD-1, 24 h. The essentials: as §2
Data set [4] concerns the target T1, Signal transducer and activator of transcription 1-alpha/beta (Homo sapiens) (UniProt P42224).
T1 sequence (whole entry): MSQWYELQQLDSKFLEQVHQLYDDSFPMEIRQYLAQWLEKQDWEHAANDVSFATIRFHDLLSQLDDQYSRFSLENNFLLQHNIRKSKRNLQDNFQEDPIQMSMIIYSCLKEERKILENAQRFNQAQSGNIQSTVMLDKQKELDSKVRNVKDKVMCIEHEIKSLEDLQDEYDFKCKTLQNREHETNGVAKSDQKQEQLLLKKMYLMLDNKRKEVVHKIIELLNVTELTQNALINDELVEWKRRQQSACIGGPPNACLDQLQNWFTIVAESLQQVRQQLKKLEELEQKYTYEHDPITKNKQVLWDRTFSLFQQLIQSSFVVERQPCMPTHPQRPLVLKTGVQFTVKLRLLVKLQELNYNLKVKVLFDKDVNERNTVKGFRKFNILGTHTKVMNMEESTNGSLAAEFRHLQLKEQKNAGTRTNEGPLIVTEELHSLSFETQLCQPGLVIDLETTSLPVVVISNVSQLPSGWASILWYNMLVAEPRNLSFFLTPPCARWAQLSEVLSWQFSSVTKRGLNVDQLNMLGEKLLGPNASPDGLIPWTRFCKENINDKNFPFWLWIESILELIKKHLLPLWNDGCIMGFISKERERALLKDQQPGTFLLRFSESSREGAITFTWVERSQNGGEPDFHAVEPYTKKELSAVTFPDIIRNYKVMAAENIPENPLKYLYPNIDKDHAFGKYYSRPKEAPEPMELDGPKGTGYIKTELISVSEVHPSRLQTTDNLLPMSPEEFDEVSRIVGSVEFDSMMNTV
Put plainly: Inhibition of Stat1 (unknown origin)-induced human CXCL10 (972 bp) promoter activity expressed in TNF-alpha/IFN-gamma/IL-1beta-stimulated human DLD1 cells after 24 hrs by luciferase reporter assay. To be noted: DLD-1. The essentials:
as §2

The subject of data set [5] is DLD-1. The data set can be described thus: Inhibition of TNF-alpha/IFN-gamma/IL-1beta-induced human CXCL10 (972 bp) promoter activity expressed in human DLD1 cells assessed as CXCL10 gene expression at 27.5 uM after 5 hrs by RT-PCR method relative to untreated-control. The essentials:
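Cells starved 16 h (0.5% FCS), compound pretreatment 1 h, then TNF-α 10 ng/mL/IFN-γ 10 ng/mL/IL-1β 5 ng/mL for 5 h. Total RNA analysed by two-step qRT-PCR for cxcl10, gapdh-corrected (Pfaffl); induced vs uninduced and treated-induced vs untreated-induced (100%).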

Data set [6] addresses T2, Nuclear factor NF-kappa-B complex (Homo sapiens) (UniProt Q00653+P19838+Q04206). The data set can be described thus: Inhibition of NF-kappaB (unknown origin) expressed human DLD1 cells assessed as reduction in TNF-alpha gene expression pretreated at 13.75 uM for 1 hr by RT-PCR method relative to untreated-control. To be noted: DLD-1. The essentials: (§3)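 DLD-1 seeded 5×10^5 cells/mL, grown 24 h, starved 16 h in 0.5% FCS, pretreated with compound 1 h, then stimulated with 10 ng/mL TNF-α, 10 ng/mL IFN-γ, 5 ng/mL IL-1β for 5 h. tnf-α, il-1β, inos mRNA by two-step qRT-PCR, Pfaffl relative quantification, normalised to gapdh; stimulated-untreated control = 100%. Mean ± SEM, three independent experiments.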

In data set [7] the target is T2, Nuclear factor NF-kappa-B complex (Homo sapiens). The data set can be described thus: Inhibition of NF-kappaB (unknown origin) expressed human DLD1 cells assessed as reduction in IL1-beta gene expression pretreated at 13.75 uM for 1 hr by RT-PCR method relative to untreated-control. The note with it: DLD-1. The essentials:
as §3

Data set [8] has the same target. The data set can be described thus: Inhibition of NF-kappaB (unknown origin) expressed human DLD1 cells assessed as reduction in iNOS gene expression pretreated at 13.75 uM for 1 hr by RT-PCR method relative to untreated-control. The note with it: DLD-1. The essentials:
as §3

The target of data set [9] is T1, Signal transducer and activator of transcription 1-alpha/beta (Homo sapiens). Put plainly: Inhibition of Stat1 (unknown origin) expressed human DLD1 cells assessed as reduction in IL1-beta gene expression pretreated at 13.75 uM for 1 hr by RT-PCR method relative to untreated-control. The note with it: DLD-1. The essentials:
as §3

Data set [10] shares this target. The data set can be described thus: Inhibition of Stat1 (unknown origin) expressed human DLD1 cells assessed as reduction in TNF-alpha gene expression pretreated at 13.75 uM for 1 hr by RT-PCR method relative to untreated-control. To be noted: DLD-1. The essentials:
as §3

Data set [11] has the same target. The data set can be described thus: Inhibition of Stat1 (unknown origin) expressed in human DLD1 cells assessed as reduction in iNOS gene expression pretreated at 13.75 uM for 1 hr by RT-PCR method relative to untreated-control. To be noted: DLD-1. The essentials: as §3
A short description of data set [12]: Cytotoxicity against human DLD1 cells up to 50 uM after 48 hrs by XTT assay. The note with it: dld-1, 48 h. The essentials:
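DLD-1 cells (RPMI 1640, 25 mM HEPES, 10% FCS, 37 °C, 5% CO2) exposed to compound for 48 h; viability read as XTT reduction to coloured formazan.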
In general terms: Formazan colour is commonly taken as a measure of viable cells.

The subject of data set [13] is DLD-1. The data set can be described thus: Inhibition of TNF-alpha/IFN-gamma/IL-1beta-induced human CXCL10 (972 bp) promoter activity expressed in human DLD1 cells assessed as reduction in CXCL10 expression pretreated at 27.5 uM for 1 hr prior to 16 hrs cytokine challenge by proteome profiling method relative to untreated-control. The essentials:
(§4)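 DLD-1 starved 16 h in 0.5% FCS, seeded 5×10^6 cells/mL, pretreated 1 h with compound, then stimulated 16 h with 10 ng/mL TNF-α, 10 ng/mL IFN-γ, 5 ng/mL IL-1β. Supernatant cytokines/chemokines detected on Human Cytokine Array Panel A antibody array.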

For data set [14], the system named is DLD-1. The data set can be described thus: Inhibition of TNF-alpha/IFN-gamma/IL-1beta-induced human CXCL10 (972 bp) promoter activity expressed in human DLD1 cells assessed as reduction in MIF expression pretreated at 27.5 uM for 1 hr prior to 16 hrs cytokine challenge by proteome profiling method relative to untreated-control. The essentials:
as §4

Data set [15] relates to DLD-1. Put plainly: Inhibition of TNF-alpha/IFN-gamma/IL-1beta-induced human CXCL10 (972 bp) promoter activity expressed in human DLD1 cells assessed as reduction in IL8 expression pretreated at 27.5 uM for 1 hr prior to 16 hrs cytokine challenge by proteome profiling method relative to untreated-control. The essentials:
as §4

For data set [16], the system named is DLD-1. The data set can be described thus: Inhibition of TNF-alpha/IFN-gamma/IL-1beta-induced human CXCL10 (972 bp) promoter activity expressed in human DLD1 cells assessed as reduction in CXCL1 expression pretreated at 27.5 uM for 1 hr prior to 16 hrs cytokine challenge by proteome profiling method relative to untreated-control. The essentials:
as §4

Data set [17] concerns DLD-1. Put plainly: Inhibition of TNF-alpha/IFN-gamma/IL-1beta-induced human CXCL10 (972 bp) promoter activity expressed in human DLD1 cells assessed as reduction in IL1-beta expression pretreated at 27.5 uM for 1 hr prior to 16 hrs cytokine challenge by proteome profiling method relative to untreated-control. The essentials:
as §4

The test system of data set [18] is DLD-1. Put plainly: Inhibition of TNF-alpha/IFN-gamma/IL-1beta-induced human CXCL10 (972 bp) promoter activity expressed in human DLD1 cells assessed as reduction in IL-27 expression pretreated at 27.5 uM for 1 hr prior to 16 hrs cytokine challenge by proteome profiling method relative to untreated-control. The essentials: as §4
Data set [19] deals with DLD-1. The data set can be described thus: Inhibition of TNF-alpha/IFN-gamma/IL-1beta-induced human CXCL10 (972 bp) promoter activity expressed in human DLD1 cells assessed as reduction in TNF-alpha expression pretreated at 27.5 uM for 1 hr prior to 16 hrs cytokine challenge by proteome profiling method relative to untreated-control. The essentials: as §4
The test system of data set [20] is DLD-1. The data set can be described thus: Inhibition of TNF-alpha/IFN-gamma/IL-1beta-induced human CXCL10 (972 bp) promoter activity expressed in human DLD1 cells assessed as reduction in CXCL10 expression pretreated at 131.5 uM for 1 hr prior to 16 hrs cytokine challenge by proteome profiling method relative to untreated-control. The essentials:
as §4

Data set [21] deals with DLD-1. The data set can be described thus: Inhibition of TNF-alpha/IFN-gamma/IL-1beta-induced human CXCL10 (972 bp) promoter activity expressed in human DLD1 cells up to 260 uM after 24 hrs by luciferase reporter assay relative to untreated-control. The essentials: as §2
The target of data set [22] is T2, Nuclear factor NF-kappa-B complex (Homo sapiens). The data set can be described thus: Inhibition of NF-kappaB (unknown origin)-induced human CXCL10 (972 bp) promoter activity expressed in TNF-alpha/IFN-gamma/IL-1beta-stimulated human DLD1 cells up to 260 uM after 24 hrs by luciferase reporter assay. The note with it: DLD-1. The essentials: as §2
For data set [23], the system named is DLD-1. Put plainly: Inhibition of TNF-alpha/IFN-gamma/IL-1beta-induced human CXCL10 (972 bp) promoter activity expressed in human DLD1 cells up to 260 uM after 24 hrs by […]-driven luciferase reporter assay. The essentials: as §2
Data set [24] addresses T1, Signal transducer and activator of transcription 1-alpha/beta (Homo sapiens). The data set can be described thus: Inhibition of Stat1 (unknown origin)-induced human CXCL10 (972 bp) promoter activity expressed in TNF-alpha/IFN-gamma/IL-1beta-stimulated human DLD1 cells up to 260 uM after 24 hrs by luciferase reporter assay. The note with it: DLD-1. The essentials:
as §2

Molecules are shown by their SMILES. Activity calls are given as the source filed them. The rule behind the calls is not given here.

T2 sequence (P19838 whole entry, looked up): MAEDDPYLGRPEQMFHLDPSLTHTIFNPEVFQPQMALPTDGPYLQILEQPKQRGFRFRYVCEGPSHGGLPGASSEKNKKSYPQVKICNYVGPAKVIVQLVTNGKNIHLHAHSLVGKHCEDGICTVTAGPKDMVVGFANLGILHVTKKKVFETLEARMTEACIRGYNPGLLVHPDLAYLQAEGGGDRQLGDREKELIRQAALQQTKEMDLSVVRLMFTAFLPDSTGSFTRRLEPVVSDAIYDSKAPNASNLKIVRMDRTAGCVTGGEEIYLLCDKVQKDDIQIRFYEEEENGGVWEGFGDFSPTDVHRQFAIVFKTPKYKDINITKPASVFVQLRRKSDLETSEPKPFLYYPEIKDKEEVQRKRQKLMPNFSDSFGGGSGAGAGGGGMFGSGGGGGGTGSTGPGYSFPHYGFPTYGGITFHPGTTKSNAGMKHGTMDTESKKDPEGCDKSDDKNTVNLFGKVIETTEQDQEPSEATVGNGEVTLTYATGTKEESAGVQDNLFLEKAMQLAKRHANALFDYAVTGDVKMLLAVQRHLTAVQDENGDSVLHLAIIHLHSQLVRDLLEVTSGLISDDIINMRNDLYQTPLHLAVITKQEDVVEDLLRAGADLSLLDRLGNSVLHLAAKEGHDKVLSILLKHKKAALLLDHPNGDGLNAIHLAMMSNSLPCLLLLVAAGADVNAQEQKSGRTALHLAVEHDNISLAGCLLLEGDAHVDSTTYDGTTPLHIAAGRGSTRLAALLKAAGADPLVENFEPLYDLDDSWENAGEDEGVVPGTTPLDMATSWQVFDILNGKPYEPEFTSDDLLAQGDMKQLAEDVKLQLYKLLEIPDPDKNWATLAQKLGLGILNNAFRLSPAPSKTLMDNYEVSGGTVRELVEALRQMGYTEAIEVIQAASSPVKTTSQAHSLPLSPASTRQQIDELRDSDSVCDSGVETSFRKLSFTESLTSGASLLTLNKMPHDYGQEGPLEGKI
T2 sequence (Q00653 whole entry, looked up): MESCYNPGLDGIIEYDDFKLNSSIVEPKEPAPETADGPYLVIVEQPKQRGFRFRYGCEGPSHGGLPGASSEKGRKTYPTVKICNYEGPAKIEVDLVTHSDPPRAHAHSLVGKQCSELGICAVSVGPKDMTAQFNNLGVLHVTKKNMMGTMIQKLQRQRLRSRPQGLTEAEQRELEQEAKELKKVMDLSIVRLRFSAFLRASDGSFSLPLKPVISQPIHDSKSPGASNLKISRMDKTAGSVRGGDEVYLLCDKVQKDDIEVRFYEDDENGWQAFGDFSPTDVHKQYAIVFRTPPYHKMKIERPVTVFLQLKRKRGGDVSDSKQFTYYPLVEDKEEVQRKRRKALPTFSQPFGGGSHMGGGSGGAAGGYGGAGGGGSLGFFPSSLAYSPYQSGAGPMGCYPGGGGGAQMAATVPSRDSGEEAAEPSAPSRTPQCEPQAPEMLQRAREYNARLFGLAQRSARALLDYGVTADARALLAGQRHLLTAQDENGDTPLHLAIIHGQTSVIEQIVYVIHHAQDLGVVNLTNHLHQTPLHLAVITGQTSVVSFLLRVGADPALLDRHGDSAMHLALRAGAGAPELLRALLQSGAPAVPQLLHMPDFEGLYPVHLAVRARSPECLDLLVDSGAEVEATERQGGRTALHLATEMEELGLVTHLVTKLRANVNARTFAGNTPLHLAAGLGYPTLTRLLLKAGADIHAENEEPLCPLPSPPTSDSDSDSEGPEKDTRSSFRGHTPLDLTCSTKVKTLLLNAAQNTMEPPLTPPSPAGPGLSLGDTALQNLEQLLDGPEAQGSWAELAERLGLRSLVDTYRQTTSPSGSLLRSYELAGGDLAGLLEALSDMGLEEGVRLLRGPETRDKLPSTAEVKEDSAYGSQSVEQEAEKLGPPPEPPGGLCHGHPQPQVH
T2 sequence (Q04206 whole entry, looked up): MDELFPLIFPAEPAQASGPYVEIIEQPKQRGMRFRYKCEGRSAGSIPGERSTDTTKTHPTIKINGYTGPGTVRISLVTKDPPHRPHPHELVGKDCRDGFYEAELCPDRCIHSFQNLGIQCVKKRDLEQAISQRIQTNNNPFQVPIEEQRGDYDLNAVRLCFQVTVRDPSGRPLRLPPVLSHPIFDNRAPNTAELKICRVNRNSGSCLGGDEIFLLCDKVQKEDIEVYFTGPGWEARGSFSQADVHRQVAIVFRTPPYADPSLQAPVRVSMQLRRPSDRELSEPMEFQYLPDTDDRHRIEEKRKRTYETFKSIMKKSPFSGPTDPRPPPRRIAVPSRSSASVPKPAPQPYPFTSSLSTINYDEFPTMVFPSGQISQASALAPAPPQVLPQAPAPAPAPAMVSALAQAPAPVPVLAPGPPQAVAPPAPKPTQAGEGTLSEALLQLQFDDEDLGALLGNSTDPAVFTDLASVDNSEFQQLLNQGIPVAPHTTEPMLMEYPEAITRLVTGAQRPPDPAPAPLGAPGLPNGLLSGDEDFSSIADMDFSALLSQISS

`CCCCCC(=O)O[C@@H]1C=C2COC(=O)C2(O)[C@@]2(C)CCCC(C)(C)[C@H]12` (some centres undefined): the values for the IC50 in data set [1] and in data set [3] were 12.4 µM and 14.3 µM, respectively. The inhibition result in [2] and in [4] was “Dose-dependent effect” in each case. For the same molecule, the inhibition result in data set [5], in [6], in data set [7], in data set [8], in [9] and in [10] was “Active” throughout. Moreover, the inhibition entry in data set [11], in data set [13], in data set [14], in [15], in data set [16] and in [17] was “Active” throughout. The inhibition entry in data set [18], in data set [19] and in data set [20] was “Active” each time. For the same molecule, the Activity entry in data set [12] is reported as “Non-toxic”.
Take `CCCCCC(=O)O[C@@H]1C=C2CO[C@@H](O)[C@]2(O)[C@@]2(C)[C@H](O)CCC(C)(C)[C@H]12`: the inhibition entry in data set [21], in data set [22], in data set [23] and in data set [24] was “inactive” each time.

As a reminder, the IC50 is the concentration that gives 50% inhibition. A lower IC50 goes with inhibition by little substance.
